Experimental data reported in ChEMBL document CHEMBL3259639, “RE12 derivatives displaying Vaccinia H1-related phosphatase (VHR) inhibition in the presence of detergent and their anti-proliferative activity against HeLa cells” (Bioorg Med Chem, 2014).
Calls of active or inactive are those of the source. The rule behind the calls is not given here.

Experiments:
[1] = test system: HeLa; test: Antiproliferative activity against human HeLa cells at 20 uM after 48 hrs incubation by Alamar Blue assay; format: functional, cell-based
Method in brief: (§1)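 HeLa cells plated at 3 x 10^3 cells/well, treated 48 h at a single concentration (20 or 30 µM as per line); viability by Alamar Blue added for 3 h at 37 °C, 5% CO2, fluorescence at 530 nm ex/590 nm em; percent inhibition of proliferation.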

[2] = test system: HeLa; test: Antiproliferative activity against human HeLa cells at 30 uM after 48 hrs incubation by Alamar Blue assay; format: functional, cell-based; method in brief: as §1
[3] = target: T1, Dual specificity protein phosphatase 3 (Homo sapiens, UniProt P51452); test: Inhibition of Vaccinia H1-related phosphatase (unknown origin) by fluorescence emission assay
Method in brief: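 Purified VHR (22 ng) preincubated with or without compound 30 min at 37 °C in 50 mM succinate, 1 mM EDTA, 150 mM NaCl, 1 mM DTT, pH 6.0, 0.001% NP-40; reaction begun with 10 µM O-methylfluorescein phosphate, 10 min at 37 °C; product fluorescence at 485 nm ex/530 nm em; IC50 from sigmoid dose-response curve.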
Target sequence in this assay (P51452 whole entry): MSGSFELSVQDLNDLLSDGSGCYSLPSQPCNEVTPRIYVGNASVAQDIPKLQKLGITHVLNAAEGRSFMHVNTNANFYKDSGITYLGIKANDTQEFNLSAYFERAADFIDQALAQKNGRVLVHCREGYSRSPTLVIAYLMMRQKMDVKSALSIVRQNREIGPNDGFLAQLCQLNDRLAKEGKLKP

[4] = target: T1, Dual specificity protein phosphatase 3; conditions: 100 uM
Target sequence in this assay (P51452 whole entry, looked up): as the sequence (P51452 whole entry) above

[5] = target: T1, Dual specificity protein phosphatase 3; test: Inhibition of Vaccinia H1-related phosphatase (unknown origin) by fluorescence emission assay in presence of 0.001% NP-40
Target sequence in this assay (P51452 whole entry): as above

[6] = test system: HeLa; test: Antiproliferative activity against human HeLa cells after 48 hrs incubation by Alamar Blue assay; format: functional, cell-based
Method in brief: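 HeLa cells seeded at 3 x 10^3 cells/well, exposed to compounds for 48 h; Alamar Blue then added and incubated 3 h at 37 °C, 5% CO2; fluorescence read at 530 nm excitation/590 nm emission. IC50 taken from sigmoid dose-response curve.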

SMILES | inhibition [1] | inhibition [2] | also measured
Cc1cccc(CN/C(CCCCc2ccccc2OCc2cccc(Cl)c2)=C2\C(=O)OC(CO)C2=O)c1 (stereo unspecified) | Active | Active | –
Cc1cccc(CN/C(CCCCc2ccccc2OCc2ccccc2Cl)=C2\C(=O)OC(CO)C2=O)c1 (stereo unspecified) | Active | Active | –
CCCCCCCCCCCCCCC/C(NCc1cccc(C)c1)=C1/C(=O)OC(CO)C1=O (stereo unspecified) | Active | Active | IC50 [3]: 1.6 µM; inhibition [4]: inactive; IC50 [5]: > 100 µM
Cc1cccc(CN/C(CCCCc2ccccc2OCc2ccc([N+](=O)[O-])cc2)=C2\C(=O)OC(CO)C2=O)c1 (stereo unspecified) | Active | Active | –
Cc1cccc(CN/C(CCCCc2ccccc2OCc2ccc(Cl)cc2)=C2\C(=O)OC(CO)C2=O)c1 (stereo unspecified) | Active | Active | –
Cc1cccc(CN/C(CCCCc2cccc(OCc3cccc(Cl)c3)c2)=C2\C(=O)OC(CO)C2=O)c1 (stereo unspecified) | Active | Active | –
Cc1cccc(CN/C(CCCCc2cccc(OCc3ccccc3Cl)c2)=C2\C(=O)OC(CO)C2=O)c1 (stereo unspecified) | Active | Active | –
Cc1cccc(CN/C(CCCCc2ccc(OCc3cccc(Cl)c3)cc2)=C2\C(=O)OC(CO)C2=O)c1 (stereo unspecified) | – | – | IC50 [6]: 7.8 µM
Cc1cccc(CN/C(CCCCc2ccccc2OCc2ccccc2)=C2\C(=O)OC(CO)C2=O)c1 (stereo unspecified) | Active | Active | –
Cc1cccc(CN/C(CCCCc2ccc(OCc3ccccc3Cl)cc2)=C2\C(=O)OC(CO)C2=O)c1 (stereo unspecified) | – | – | IC50 [6]: 10.6 µM
Cc1cccc(CN/C(CCCCc2ccc(OCc3ccc(Cl)cc3)cc2)=C2\C(=O)OC(CO)C2=O)c1 (stereo unspecified) | – | Active | –
Cc1cccc(CN/C(CCCCc2cccc(OCc3ccc(Cl)cc3)c2)=C2\C(=O)OC(CO)C2=O)c1 (stereo unspecified) | Active | Active | –
Cc1cccc(CN/C(CCCCc2ccccc2OCc2ccc(C(F)(F)F)cc2)=C2\C(=O)OC(CO)C2=O)c1 (stereo unspecified) | Active | Active | –
